From publication PMC6421850 (The Journal of organic chemistry, 2018)
Where two headings read alike, the source gives them in different places.

Key:
[1] = test system: KB (epidermoid carcinoma of the nasopharynx); experiment: Antiproliferative activity, SRB assay, KB; format: cell-based, human; details: read-out: IC50 KB
[2] = test system: KB-VIN (P-gp-overexpressing MDR subline of KB); experiment: Antiproliferative activity, SRB assay, KB-VIN; details: read-out: IC50 KB-VIN, 50% reduction relative to untreated cells
A549 (lung carcinoma) = experiment: Antiproliferative activity, SRB assay, A549; format: cell-based, human
[3] = test system: MDA-MB-231 (triple-negative breast cancer); experiment: Antiproliferative activity, SRB assay, MDA-MB-231; format: cell-based, human
MDA-MB-231 cells [4] = experiment: Cell cycle analysis by flow cytometry; format: cell-based, human; details: MDA-MB-231, 24 h; for accumulation of sub-G1 cells: dose-dependent; for effect on cell cycle progression: flow cytometry, PI staining; for propidium iodide (PI) signals: higher concentrations
In short: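 MDA-MB-231 cells were exposed to test compound for 24 h at the indicated concentrations, with DMSO as vehicle control. DNA content was stained with propidium iodide/RNase. Cell-cycle distribution, including the sub-G1 fraction, was read by flow cytometry.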

[5] = test system: MCF-7 (estrogen receptor-positive and HER2-negative breast cancer); experiment: Antiproliferative activity, SRB assay, MCF-7; format: cell-based, human
[6] = test system: horse's blood (red blood cells); experiment: In vitro hemolytic assay; format: cell-based; details: up to 500 μM
[7] = test system: all tested human tumor cell lines, including MDR subline; experiment: Antiproliferative activity, all tested human tumor cell lines; format: cell-based; details: read-out: IC50 values against all tested human tumor cell lines
MDA-MB-231 cells [8] = experiment: Immunocytochemistry; format: cell-based, human; details: MDA-MB-231, 24 h
In short: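 MDA-MB-231 cells were seeded on chamber slides 24 h before a 24 h exposure, with 0.1% DMSO as control. Cells were fixed in 4% paraformaldehyde/PBS and permeabilised with 0.5% Triton X-100. They were probed with mouse anti-α-tubulin, then FITC anti-mouse IgG, with DAPI for nuclei. Confocal projections used 12–18 sections at 0.6–1 μm intervals. Each concentration was repeated at least twice.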

[9] = test system: KB-VIN (P-gp-overexpressing MDR subline of KB)
[10] = SRB assay, 50% reduction relative to untreated cells
[11] = read-out: IC50 A549, SRB assay, 50% reduction relative to untreated cells
[12] = read-out: IC50 MDA-MB-231, SRB assay, 50% reduction relative to untreated cells
[13] = read-out: IC50 MCF-7, SRB assay, 50% reduction relative to untreated cells
[14] = Homo sapiens, A549, read-out: IC50 A549
[15] = Homo sapiens, MDA-MB-231, read-out: IC50 MDA-MB-231
[16] = Homo sapiens, MCF7, read-out: IC50 MCF-7

Compound	IC50 [1, 10] [nM]	IC50 [2] [nM]	IC50 (A549 (lung carcinoma); [11]) [nM]	IC50 [3, 12] [nM]	accumulation of sub-G1 cells (MDA-MB-231 cells [4])	effect on cell cycle progression (MDA-MB-231 cells [4])	propidium iodide (PI) signals (MDA-MB-231 cells [4])	IC50 [5, 13] [nM]	hemolytic activity (in words) [6]	IC50 ([1]; Homo sapiens) [nM]	IC50 (A549 (lung carcinoma); [14]) [nM]	IC50 [3, 15] [nM]	IC50 [5, 16] [nM]	IC50 [7] [nM]	cell morphology (microtubules, chromatin) (MDA-MB-231 cells [8]; 1.5 μM (3-fold IC50))	cell morphology (microtubules, chromatin) (MDA-MB-231 cells [8]; 4.9 μM (10-fold IC50))	induction of apoptosis (MDA-MB-231 cells [8]; 1.5 and 4.9 μM)	IC50 [9] [nM]
C=CC(=C)CCC1(C)C(C)CC(O)C23C(=CC(OC(=O)C(C)CC)CC12)C(OC(C)=O)OC3OC(C)=O (stereo not drawn) [Compound 17, 18,19-di-O-acetyl-18,19-epoxy-6-hydroxy-2-(2′-methylbutanoyloxy)cleroda-3,13-(16),14-triene]	730	4070	4150	540	significant accumulations of sub-G1 cells	no effect on cell cycle progression	decreased unusually and dramatically in all cells	890	–	–	–	–	–	–	–	–	–	–
caseamembrin S [Compound 16]	530	900	580	450	significant accumulations of sub-G1 cells	no effect on cell cycle progression	decreased unusually and dramatically in all cells	660	–	–	–	–	–	–	–	–	–	–
C=CC(=C)CCC1(C)C(C)CC(O)C23C(=CC(OC(=O)/C=C/C=C/CCCCC)CC12)C(OC(C)=O)OC3OC(C)=O (stereo not drawn) [Compound 19, corymbulosin A]	420	450	450	430	except with compound 19	no effect on cell cycle progression	–	440	most potent activity but only at the unusually high concentration of 500 μM	–	–	–	–	–	–	–	–	–
C=CC(=C)CC[C@]1(C)[C@H](C)C[C@H](OC(=O)CCCCCCCCC)[C@@]23C(=C[C@H](OC(C)=O)C[C@@H]12)[C@@H](OC(C)=O)O[C@H]3OC(C)=O [Compound 9, (2R,5S,6S,8R,9R,10S,18R,19S)-2,18,19-tri-O-acetyl-18,19-epoxy-6-decanoyloxycleroda-cleroda-3,13(16),14-triene]	19800	39200	40200	20500	–	–	–	31700	–	–	–	–	–	–	–	–	–	–
CC(=O)O[C@H]1C(=O)[C@@]2(C)[C@H]([C@H](OC(=O)c3ccccc3)[C@]3(O)C[C@H](OC(=O)[C@H](O)[C@@H](NC(=O)c4ccccc4)c4ccccc4)C(C)=C1C3(C)C)[C@]1(OC(C)=O)CO[C@@H]1C[C@@H]2O [Paclitaxel, reference compound]	–	–	–	–	–	–	–	–	–	7.07	6.53	8.36	12.1	–	–	–	–	–
C=CC(=C)CC[C@]1(C)[C@H](C)C[C@H](OC)[C@@]23C(=C[C@H](OC(=O)CC)C[C@@H]12)[C@@H](OC(C)=O)O[C@H]3OC(C)=O [Compound 4, (2R,5S,6S,8R,9R,10S,18R,−19S)-18,19-di-O-acetyl-18,19-epoxy-6-methoxy-2-propionyloxy-cleroda-3,13(16),14-triene]	5190	4920	4600	4950	–	–	–	4940	–	–	–	–	–	–	–	–	–	–
C=CC(=C)CC[C@]1(C)[C@H]2C[C@@H](OC(=O)C(C)CC)C=C3[C@H](OC(C)=O)O[C@H](OC(C)=O)[C@@]32[C@H](O)C[C@@H]1C (stereo partly drawn) [Compound 18, caseamembrin E]	–	–	–	–	–	–	–	–	–	430	530	400	550	400 to 1000	–	–	–	–
C=CC(=C)CC[C@]1(C)[C@H](C)C[C@H](OC)[C@@]23C(=C[C@H](OC(=O)C(C)C)C[C@@H]12)[C@@H](OC(C)=O)O[C@H]3OC(C)=O [Compound 3, (2R,5S,6S,8R,9R,10S,18R,19S)-18,19-di-O-acetyl-18,19-epoxy-6-methoxy-2-isobutanoyloxycleroda-3,13(16),14-triene]	450	–	470	490	significant accumulations of sub-G1 cells	no effect on cell cycle progression	–	500	–	–	–	–	–	–	normal morphology with intact nuclei and a clear microtubule network	fragmented and dispersed chromatin (arrowhead) with an apoptotic microtubule array	induced apoptosis in a dose-dependent manner	490
C=CC(=C)CC[C@]1(C)[C@H](C)C[C@H](OC)[C@@]23C(=C[C@H](OC(=O)[C@@H](C)CC)C[C@@H]12)[C@@H](OC(C)=O)O[C@H]3OC(C)=O [Compound 6, (2R,5S,6S,−8R,9R,10S,18R,19S)-18,19-di-O-acetyl-18,19-epoxy-6-methoxy-2-(2′-methylbutanoyloxy)-cleroda-3,13(16),14-triene]	5230	5190	5040	4900	–	–	–	5820	–	–	–	–	–	–	–	–	–	–
C=CC(=C)CC[C@]1(C)[C@H](C)C[C@H](OC(=O)CCCCC)[C@@]23C(=C[C@H](O)C[C@@H]12)[C@@H](OC(C)=O)O[C@H]3OC(C)=O [Compound 14, (2R,5S,6S,8R,−9R,10S,18R,19S)-18,19-di-O-acetyl-18,19-epoxy-2-hydroxy-6-hexanoyloxycleroda-3,13(16),14-triene]	4740	4880	4760	4730	–	–	–	5190	–	–	–	–	–	–	–	–	–	–
